Laboratory results as given in ChEMBL document CHEMBL4811218, “Discovery and optimization of withangulatin A derivatives as novel glutaminase 1 inhibitors for the treatment of triple-negative breast cancer” (Eur J Med Chem, 2021).

Key:
MDA-MB-231 [1] = assay: Antiproliferative activity against human MDA-MB-231 cells after 24 hrs by MTT assay; assay type: functional, cell-based; details: MDA-MB-231, 24 h
MDA-MB-231 [2] = assay: Antiproliferative activity against human MDA-MB-231 cells after 24 hrs by MTT assay relative to control; assay type: functional
How it was run: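 MDA-MB-231 cells kept in DMEM with 10% FBS at 37°C, 5% CO2. Seeded at 5×10^3 cells/well and left 24 h, then exposed to compounds at 0.078-10 µM for 24 h. 0.1% DMSO served as the vehicle control. MTT added for 4 h, formazan dissolved in DMSO, absorbance read at 570 nm. IC50 derived. Each run in triplicate, repeated at least three times.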

[3] = biological target: T1, Glutaminase kidney isoform, mitochondrial (Homo sapiens) (UniProt O94925); assay: Inhibition of human GLS1 at 10 uM relative to control
T1 sequence (whole entry): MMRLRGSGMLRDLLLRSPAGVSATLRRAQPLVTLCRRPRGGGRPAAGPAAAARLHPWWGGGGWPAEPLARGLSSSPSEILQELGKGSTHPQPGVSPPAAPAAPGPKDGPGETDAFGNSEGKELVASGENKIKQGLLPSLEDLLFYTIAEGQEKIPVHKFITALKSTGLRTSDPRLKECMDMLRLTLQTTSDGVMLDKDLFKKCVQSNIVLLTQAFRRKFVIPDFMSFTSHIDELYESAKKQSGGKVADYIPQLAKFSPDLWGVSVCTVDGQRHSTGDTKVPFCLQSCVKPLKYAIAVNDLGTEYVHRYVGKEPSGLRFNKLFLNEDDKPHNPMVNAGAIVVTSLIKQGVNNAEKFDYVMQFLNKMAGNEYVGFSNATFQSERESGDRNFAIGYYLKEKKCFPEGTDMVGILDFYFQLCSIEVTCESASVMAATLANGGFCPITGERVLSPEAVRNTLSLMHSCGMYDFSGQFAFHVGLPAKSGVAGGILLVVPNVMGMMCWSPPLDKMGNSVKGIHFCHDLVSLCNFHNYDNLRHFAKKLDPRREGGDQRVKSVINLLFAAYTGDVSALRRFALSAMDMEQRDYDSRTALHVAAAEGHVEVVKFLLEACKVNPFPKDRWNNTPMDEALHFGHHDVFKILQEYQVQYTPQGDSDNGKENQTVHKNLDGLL
How it was run: (§1)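 Human GLS1 hydrolase activity measured with a commercial GLS1 inhibitor screening kit, following the manufacturer's protocol. Single-point screening was run at 10 μM.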

[4] = biological target: T2, Glutaminase kidney isoform, mitochondrial (Homo sapiens, UniProt O94925); assay: Inhibition of human GLS1; how it was run: as §1
T2 sequence (O94925 whole entry): T1 sequence (whole entry)

Row | SMILES | IC50 (MDA-MB-231 [1]) [nM] | inhibition (INH) (MDA-MB-231 [2]) [%] | inhibition [3] [%] | IC50 [4] [nM]
1 | CC(=O)O[C@H]1C=C([C@H](C)[C@H]2CC(C)=C(C)C(=O)O2)[C@@]2(C)CC[C@H]3[C@@H](C[C@H]4O[C@]45[C@@H](OC(=O)/C=C/C(=O)Nc4ccc(N(C)C)cc4)C=CC(=O)[C@]35C)[C@@]12O | 1560 | 72.1 | < 50 | 
2 | CC(=O)O[C@H]1C=C([C@H](C)[C@H]2CC(C)=C(C)C(=O)O2)[C@@]2(C)CC[C@H]3[C@@H](C[C@H]4O[C@]45[C@@H](OC(=O)CCC(=O)Nc4ccc(N6CCOCC6)c(F)c4)C=CC(=O)[C@]35C)[C@@]12O | 1660 | 80.9 | 53.5 | 
3 | CC(=O)O[C@H]1C=C([C@H](C)[C@H]2CC(C)=C(C)C(=O)O2)[C@@]2(C)CC[C@H]3[C@@H](C[C@H]4O[C@]45[C@@H](OC(=O)CCCC(=O)Nc4nncs4)C=CC(=O)[C@]35C)[C@@]12O | 2170 | 71.6 | < 50 | 
4 | COc1ccc(NC(=O)CCCC(=O)O[C@H]2C=CC(=O)[C@]3(C)[C@H]4CC[C@]5(C)C([C@H](C)[C@H]6CC(C)=C(C)C(=O)O6)=C[C@H](OC(C)=O)[C@]5(O)[C@@H]4C[C@H]4O[C@]243)cc1 | 440 | 92.9 | 56.3 | 
5 | CC(=O)O[C@H]1C=C([C@H](C)[C@H]2CC(C)=C(C)C(=O)O2)[C@@]2(C)CC[C@H]3[C@@H](C[C@H]4O[C@]45[C@@H](OC(=O)/C=C/C(=O)O)C=CC(=O)[C@]35C)[C@@]12O | > 50000 |  | < 50 | 
6 | CC(=O)O[C@H]1C=C([C@H](C)[C@H]2CC(C)=C(C)C(=O)O2)[C@@]2(C)CC[C@H]3[C@@H](C[C@H]4O[C@]45[C@@H](OC(=O)CCC(=O)Nc4nc6ccccc6s4)C=CC(=O)[C@]35C)[C@@]12O | 3500 | 79.5 | < 50 | 
7 | CC(=O)O[C@H]1C=C([C@H](C)[C@H]2CC(C)=C(C)C(=O)O2)[C@@]2(C)CC[C@H]3[C@@H](C[C@H]4O[C@]45[C@@H](OC(=O)CCC(=O)O)C=CC(=O)[C@]35C)[C@@]12O | > 50000 |  | < 50 | 
8 | CC(=O)O[C@H]1C=C([C@H](C)[C@H]2CC(C)=C(C)C(=O)O2)[C@@]2(C)CC[C@H]3[C@@H](C[C@H]4O[C@]45[C@@H](OC(=O)/C=C/C(=O)Nc4ccc(N6CCOCC6)c(F)c4)C=CC(=O)[C@]35C)[C@@]12O | 1380 | 90.8 | 52.4 | 
9 | COc1ccc(NC(=O)CCC(=O)O[C@H]2C=CC(=O)[C@]3(C)[C@H]4CC[C@]5(C)C([C@H](C)[C@H]6CC(C)=C(C)C(=O)O6)=C[C@H](OC(C)=O)[C@]5(O)[C@@H]4C[C@H]4O[C@]243)cc1 | 1020 | 82.9 | < 50 | 
10 | CC(=O)O[C@H]1C=C([C@H](C)[C@H]2CC(C)=C(C)C(=O)O2)[C@@]2(C)CC[C@H]3[C@@H](C[C@H]4O[C@]45[C@@H](OC(=O)CCC(=O)Nc4nncs4)C=CC(=O)[C@]35C)[C@@]12O | 8070 | 77.5 | < 50 | 
11 | COc1ccc(NC(=O)/C=C/C(=O)O[C@H]2C(Nc3ccc(OC)cc3)CC(=O)[C@]3(C)[C@H]4CC[C@]5(C)C([C@H](C)[C@H]6CC(C)=C(C)C(=O)O6)=C[C@H](OC(C)=O)[C@]5(O)[C@@H]4C[C@H]4O[C@@]423)cc1 (stereo partly specified) | > 50000 | 0 | < 50 | 
12 | CC(=O)O[C@H]1C=C([C@H](C)[C@H]2CC(C)=C(C)C(=O)O2)[C@@]2(C)CC[C@H]3[C@@H](C[C@H]4O[C@]45[C@@H](OC(=O)CCCC(=O)Nc4ccc(N(C)C)cc4)C=CC(=O)[C@]35C)[C@@]12O | 1070 | 92.6 | 51.8 | 
13 | CC(=O)O[C@H]1C=C([C@H](C)[C@H]2CC(C)=C(C)C(=O)O2)[C@@]2(C)CC[C@H]3[C@@H](C[C@H]4O[C@]45[C@@H](OC(=O)CCCC(=O)Nc4ccc(F)cc4)C=CC(=O)[C@]35C)[C@@]12O | 490 | 95.4 | < 50 | 
14 | CC(=O)O[C@H]1C=C([C@H](C)[C@H]2CC(C)=C(C)C(=O)O2)[C@@]2(C)CC[C@H]3[C@@H](C[C@H]4O[C@]45[C@@H](OC(=O)CCC(=O)Nc4nccs4)C=CC(=O)[C@]35C)[C@@]12O | 2060 | 79.6 | < 50 | 
15 | COc1ccc(NC(=O)/C=C/C(=O)O[C@H]2C=CC(=O)[C@]3(C)[C@H]4CC[C@]5(C)C([C@H](C)[C@H]6CC(C)=C(C)C(=O)O6)=C[C@H](OC(C)=O)[C@]5(O)[C@@H]4C[C@H]4O[C@]243)cc1 | 790 | 94.1 | 51.6 | 
16 | CC(=O)O[C@H]1C=C([C@H](C)[C@H]2CC(C)=C(C)C(=O)O2)[C@@]2(C)CC[C@H]3[C@@H](C[C@H]4O[C@]45[C@@H](OC(=O)/C=C/C(=O)Nc4ccc(F)cc4)C=CC(=O)[C@]35C)[C@@]12O | 1320 | 88.9 | < 50 | 
17 | CC(=O)O[C@H]1C=C([C@H](C)[C@H]2CC(C)=C(C)C(=O)O2)[C@@]2(C)CC[C@H]3[C@@H](C[C@H]4O[C@]45[C@@H](OC(=O)CCCC(=O)Nc4nc6ccccc6s4)C=CC(=O)[C@]35C)[C@@]12O | 670 | 94.1 | < 50 | 
18 | CC(=O)O[C@H]1C=C([C@H](C)[C@H]2CC(C)=C(C)C(=O)O2)[C@@]2(C)CC[C@H]3[C@@H](C[C@H]4O[C@]45[C@@H](O)C=CC(=O)[C@]35C)[C@@]12O | 6340 | 74.7 | 41.4 | 18200
19 | CC(=O)O[C@H]1C=C([C@H](C)[C@H]2CC(C)=C(C)C(=O)O2)[C@@]2(C)CC[C@H]3[C@@H](C[C@H]4O[C@]45[C@@H](OC(=O)CCCC(=O)Nc4ccc(N6CCOCC6)c(F)c4)C(Nc4ccc(N6CCOCC6)c(F)c4)CC(=O)[C@]35C)[C@@]12O (stereo partly specified) | > 50000 | 0 | < 50 | 
20 | COc1ccc(NC(=O)CCC(=O)O[C@H]2C(Nc3ccc(OC)cc3)CC(=O)[C@]3(C)[C@H]4CC[C@]5(C)C([C@H](C)[C@H]6CC(C)=C(C)C(=O)O6)=C[C@H](OC(C)=O)[C@]5(O)[C@@H]4C[C@H]4O[C@@]423)cc1 (stereo partly specified) | > 50000 | 0 | < 50 | 
21 | CC(=O)O[C@H]1C=C([C@H](C)[C@H]2CC(C)=C(C)C(=O)O2)[C@@]2(C)CC[C@H]3[C@@H](C[C@H]4O[C@]45[C@@H](OC(=O)CCCC(=O)Nc4nccs4)C=CC(=O)[C@]35C)[C@@]12O | 1000 | 84.8 | < 50 | 
22 | O=C(Cc1ccccc1)Nc1nnc(CCSCCc2nnc(NC(=O)Cc3ccccc3)s2)s1 | 9080 | 68.5 |  | 
23 | CC(=O)O[C@H]1C=C([C@H](C)[C@H]2CC(C)=C(C)C(=O)O2)[C@@]2(C)CC[C@H]3[C@@H](C[C@H]4O[C@]45[C@@H](OC(=O)CCC(=O)Nc4ccc(F)cc4)C=CC(=O)[C@]35C)[C@@]12O | 1870 | 80.4 | < 50 | 
24 | CC(=O)O[C@H]1C=C([C@H](C)[C@H]2CC(C)=C(C)C(=O)O2)[C@@]2(C)CC[C@H]3[C@@H](C[C@H]4O[C@]45[C@@H](OC(=O)CCCC(=O)O)C=CC(=O)[C@]35C)[C@@]12O | > 50000 |  | < 50 | 
25 | COc1ccc(NC(=O)CCCC(=O)O[C@H]2C(Nc3ccc(OC)cc3)CC(=O)[C@]3(C)[C@H]4CC[C@]5(C)C([C@H](C)[C@H]6CC(C)=C(C)C(=O)O6)=C[C@H](OC(C)=O)[C@]5(O)[C@@H]4C[C@H]4O[C@@]423)cc1 (stereo partly specified) | > 50000 | 0 | < 50 | 
26 | CC(=O)O[C@H]1C=C([C@H](C)[C@H]2CC(C)=C(C)C(=O)O2)[C@@]2(C)CC[C@H]3[C@@H](C[C@H]4O[C@]45[C@@H](OC(=O)/C=C/C(=O)Nc4nc6ccccc6s4)C=CC(=O)[C@]35C)[C@@]12O | > 50000 | 0 | < 50 | 
27 | CC(=O)O[C@H]1C=C([C@H](C)[C@H]2CC(C)=C(C)C(=O)O2)[C@@]2(C)CC[C@H]3[C@@H](C[C@H]4O[C@]45[C@@H](OC(=O)/C=C/C(=O)Nc4nccs4)C=CC(=O)[C@]35C)[C@@]12O | 1830 | 88.4 | < 50 | 
28 | CC(=O)O[C@H]1C=C([C@H](C)[C@H]2CC(C)=C(C)C(=O)O2)[C@@]2(C)CC[C@H]3[C@@H](C[C@H]4O[C@]45[C@@H](OC(=O)CCC(=O)Nc4ccc(N(C)C)cc4)C=CC(=O)[C@]35C)[C@@]12O | 1620 | 83.3 | < 50 | 
